Test results from ChEMBL document CHEMBL4622889, “Antineurodegenerative Labdane Diterpenoid Glycosides from the Twigs of Pinus koraiensis” (J Nat Prod, 2020).

Experiments:
[1] = Cytotoxicity against rat C6 cells assessed as cell viability at 20 uM by MTT assay relative to control; assay type: cell-based; conditions: read-out: Activity
Summary of the method: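 C6 cells exposed to 20 μM of each compound; viability read by MTT and expressed as percent. Means ± SD of three independent experiments.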

C6 = assay: Neuroprotective activity in rat C6 cells assessed as NGF secretion at 20 uM incubated for 24 hrs by ELISA relative to control; assay type: functional
Summary of the method: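 Compounds applied to C6 glioma cells at 20 μM for 24 h; NGF released into the conditioned medium quantified by ELISA and given as percent of untreated control (100%). 6-Shogaol served as positive control. Means ± SD of three independent experiments.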

BV-2 = assay: Antineuroinflammatory activity against mouse BV2 cells assessed as inhibition of LPS-induced NO production incubated for 24 hrs by Griess assay; assay type: functional, cell-based; conditions: BV-2, 24 h
Summary of the method: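 BV2 microglia activated with LPS; NO production measured across compound concentrations, IC50 taken as the concentration (μM) giving 50% inhibition of NO production. Means ± SD of three independent experiments.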

[2] = Cytotoxicity against mouse BV2 cells assessed as cell viability at 20 uM by MTT assay relative to control; assay type: cell-based, BV-2; conditions: read-out: Activity
Summary of the method: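 BV2 cells treated with 20 μM of each compound; viability determined by MTT and expressed as percent. Means ± SD of three independent experiments.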

Compound	viability at 20 µM [1] [%]	Activity (C6) [%]	IC50 (BV-2) [µM]	viability at 20 µM [2] [%]
C=C1CC[C@@H]2[C@](C)(CC[C@H](O)[C@]2(C)C(=O)O[C@@H]2O[C@H](CO)[C@@H](O)[C@H](O)[C@H]2O)[C@H]1CCC1=CCOC1=O	98.3	134.7	68.8	91.3
C[C@]12CCC[C@](C)(C(=O)O[C@@H]3O[C@H](CO)[C@@H](O)[C@H](O)[C@H]3O)[C@@H]1CC[C@](C)(O)[C@@H]2CCC1=CCOC1=O	94.2	106.1	49.2	89.6
C=C1CC[C@@H]2[C@](C)(CCC[C@]2(C)C(=O)O[C@@H]2O[C@H](CO)[C@@H](O)[C@H](O)[C@H]2O)[C@H]1CC/C(=C\CO)CO	104	162.3	65.4	135
C=C1C[C@H](O)[C@@H]2[C@](C)(CCC[C@]2(C)C(=O)O[C@@H]2O[C@H](CO)[C@@H](O)[C@H](O)[C@H]2O)[C@H]1CCC1=CCOC1=O	101	128.7	35.7	99.7
C=C1CC[C@@H]2[C@](C)(CCC[C@]2(O)C(=O)O[C@@H]2O[C@H](CO)[C@@H](O)[C@H](O)[C@H]2O)[C@H]1CCC1=CCOC1=O	76	98.6	51.6	80.7
C=C1CC[C@@H]2[C@](C)(CCC[C@]2(C)C(=O)O[C@@H]2O[C@H](CO)[C@@H](O)[C@H](O)[C@H]2O)[C@H]1CCC1=CCOC1=O	101	142.4	65.8	92.1
CNC(=N)NCCC[C@H](N)C(=O)O [TILARGININE]			28.8	99.2
C=C1CC[C@@H]2[C@](C)(CC[C@@H](O)[C@]2(C)C(=O)O[C@@H]2O[C@H](CO)[C@@H](O)[C@H](O)[C@H]2O)[C@H]1CCC1=CCOC1=O	92.8	106.6	24.1	77.5
C=C1CC[C@@H]2[C@](C)(CCC[C@]2(C)C(=O)O[C@@H]2O[C@H](CO)[C@@H](O)[C@H](O)[C@H]2O)[C@H]1CC/C(=C/CO)CO	86.5	105.4	152	133
C=C1CC[C@@H]2[C@](C)(CCC[C@]2(C)C(=O)O[C@@H]2O[C@H](CO)[C@@H](O)[C@H](O)[C@H]2O)[C@H]1CCC1=CC(=O)OC1	105	162.7	54.1	107
C[C@]12CCC[C@](C)(C(=O)O[C@@H]3O[C@H](CO)[C@@H](O)[C@H](O)[C@H]3O)[C@@H]1CC=C(CO)[C@@H]2CCC1=CCOC1=O	102	119.4	93.2	87.7
C[C@]12CCC[C@](C)(C(=O)O[C@@H]3O[C@H](CO)[C@@H](O)[C@H](O)[C@H]3O)[C@@H]1CC[C@@](C)(O)[C@@H]2CCC1=CCOC1=O	111	84.5	402	70.4
